Reference: ChEMBL document CHEMBL1137941, “Doxorubicin prodrug on the basis of tert-butyl cephalosporanate sulfones” (Bioorg Med Chem Lett, 2004)
Converted amounts (≈) assume the structure as drawn. The source made the active and inactive calls. The rule behind the calls is not given here.

Experiments:
Mus musculus [1] = assay: Physiological change in cardiomyocytes after the treatment of male JRC mice with transplanted sarcoma S-180 by the administration of compound at dose of 1.5 mg/kg/day cells isolated on the 9th day by using CB assay; assay type: functional
Outline: (§1)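 Male JRC mice, healthy or bearing Sarcoma S-180, were dosed on days 1, 2, 3, 4 and 7. Cardiomyocytes were isolated on day 9 and resuspended in DMEM with 4% FBS, 2 mM glutamine, 13 mM NaHCO₃, 10 mM HEPES and streptomycin. After 4 h at 37° (95% air/5% CO₂), serum was omitted. Intracellular peptide was read by Coomassie Blue and mitochondrial redox by MTT, against cells from untreated animals.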

Mus musculus [2] = assay: Physiological change in cardiomyocytes after the treatment of male JRC healthy mice by the administration of compound at dose of 1.5 mg/kg/day cells isolated on the 9th day by using MTT assay; assay type: functional; outline: as §1
HT-1080 [3] = assay: In vitro inhibitory activity against human fibrosarcoma cell line (HT1080) using CV coloration; assay type: functional, cell-based
CCRF S-180 [4] = assay: Growth inhibitory effect administered at dose of 5.0 mg/kg/day given in the schedule of 1,2,3,4,7 day against Sarcoma S-180 tumor transplanted in male JRC mice at eleventh day was determined; assay type: functional; details: Mus musculus
Outline: (§2)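 Mice given the agent on days 1, 2, 3, 4 and 7. Doxorubicin was given in physiological solution (0.9% NaCl, pH 6.2). Prodrugs were given in the same solution with 2% DMSO and 0.3% agarose. Tumour growth inhibition (%) was read on fixed days against a vehicle-treated control; in the 2.0 mg/kg/day series, controls received physiological solution only. Negative values mean tumour growth was activated.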

CCRF S-180 [5] = assay: Growth inhibitory effect of compound when administered at dose of 1.5 mg/kg/day given in the schedule of 1,2,3,4,7 day against Sarcoma S-180 tumor transplanted in male JRC mice was determined; No effect; details: Mus musculus
B16 [6] = assay: Growth inhibitory effect administered at dose of 2.0 mg/kg/day given in the schedule of 1,2,3,4,7 day against (B16) mouse melanoma at eleventh day was determined; assay type: functional; outline: as §2
N2a [7] = assay: In vitro cytotoxic concentration against mouse neuroblastoma (neuro 2A) using MTT coloration; assay type: functional, cell-based
MG-22A [8] = assay: In vitro inhibitory activity against mouse hepatoma cell line (MG-22A) using CV coloration; assay type: functional, cell-based
Mus musculus [9] = assay: Physiological change in cardiomyocytes after the treatment of male JRC healthy mice by the administration of compound at dose of 5.0 mg/kg/day cells isolated on the 9th day by using MTT assay; assay type: functional; outline: as §1
MG-22A [10] = assay: In vitro cytotoxic concentration against mouse hepatoma cell line (MG-22A) using MTT coloration; assay type: functional, cell-based
Mus musculus [11] = assay: Physiological change in cardiomyocytes after the treatment of male JRC healthy mice by the administration of compound at dose of 5.0 mg/kg/day cells isolated on the 9th day by using CB assay; assay type: functional; outline: as §1
N2a [12] = assay: In vitro inhibitory activity against mouse neuroblastoma (neuro 2A) using CV coloration; assay type: functional, cell-based
CCRF S-180 [13] = assay: Growth inhibitory effect administered at dose of 5.0 mg/kg/day given in the schedule of 1,2,3,4,7 day against Sarcoma S-180 tumor transplanted in male JRC mice at fourteenth day was determined; assay type: functional; details: Mus musculus; outline: as §2
HT-1080 [14] = assay: In vitro cytotoxic concentration against human fibrosarcoma cell line (HT1080) using MTT coloration; assay type: functional, cell-based
B16 [15] = assay: In vitro inhibitory activity against mouse melanoma cell line (B16) using CV coloration; assay type: functional, cell-based
Mus musculus [16] = assay: Physiological change in cardiomyocytes after the treatment of male JRC mice with transplanted sarcoma S-180 by the administration of compound at dose of 1.5 mg/kg/day cells isolated on the 9th day by using MTT assay; assay type: functional; outline: as §1
B16 [17] = assay: Growth inhibitory effect administered at dose of 1.5 mg/kg/day given in the schedule of 1,2,3,4,7 day against (B16) mouse melanoma at fourteenth day was determined; assay type: functional; outline: as §2
B16 [18] = assay: Growth inhibitory effect administered at dose of 1.5 mg/kg/day given in the schedule of 1,2,3,4,7 day against (B16) mouse melanoma at eleventh day was determined; assay type: functional; outline: as §2
Mus musculus [19] = assay: Physiological change in cardiomyocytes after the treatment of male JRC healthy mice by the administration of compound at dose of 1.5 mg/kg/day cells isolated on the 9th day by using CB assay; assay type: functional; outline: as §1
Mus musculus [20] = assay: Physiological change in cardiomyocytes after the treatment of male JRC mice with transplanted sarcoma S-180 by the administration of compound at dose of 5.0 mg/kg/day cells isolated on the 9th day by using MTT assay; assay type: functional; outline: as §1
B16 [21] = assay: In vitro cytotoxic concentration against mouse melanoma cell line (B16) using MTT coloration; assay type: functional, cell-based
CCRF S-180 [22] = assay: Growth inhibitory effect administered at dose of 1.5 mg/kg/day given in the schedule of 1,2,3,4,7 day against Sarcoma S-180 tumor transplanted in male JRC mice at fourteenth day was determined; No effect; assay type: functional, organism-based; details: Mus musculus; outline: as §2
Mus musculus [23] = assay: Physiological change in cardiomyocytes after the treatment of male JRC mice with transplanted sarcoma S-180 by the administration of compound at dose of 5.0 mg/kg/day cells isolated on the 9th day by using CB assay; assay type: functional; outline: as §1
B16 [24] = assay: Growth inhibitory effect administered at dose of 5.0 mg/kg/day given in the schedule of 1,2,3,4,7 day against (B16) mouse melanoma at eleventh day was determined; assay type: functional; outline: as §2
B16 [25] = assay: Growth inhibitory effect administered at dose of 5.0 mg/kg/day given in the schedule of 1,2,3,4,7 day against (B16) mouse melanoma at fourteenth day was determined; assay type: functional; outline: as §2
B16 [26] = assay: Growth inhibitory effect when administered at dose of 1.5 mg/kg/day given in the schedule of 1,2,3,4,7 day against (B16) mouse melanoma at eleventh day was determined; assay type: functional; details: B16, read-out: Inhibition; outline: as §2
B16 [27] = assay: Growth inhibitory effect when administered at dose of 5.0 mg/kg/day given in the schedule of 1,2,3,4,7 day against (B16) mouse melanoma at fourteenth day was determined; assay type: functional; outline: as §2
B16 [28] = assay: Growth inhibitory effect when administered at dose of 5.0 mg/kg/day given in the schedule of 1,2,3,4,7 day against (B16) mouse melanoma at eleventh day was determined; assay type: functional; outline: as §2
B16 [29] = assay: Growth inhibitory effect when administered at dose of 2.0 mg/kg/day given in the schedule of 1,2,3,4,7 day against (B16) mouse melanoma at eleventh day was determined; ND= No data; assay type: functional; outline: as §2
B16 [30] = assay: Growth inhibitory effect when administered at dose of 1.5 mg/kg/day given in the schedule of 1,2,3,4,7 day against (B16) mouse melanoma at fourteenth day was determined; assay type: functional; details: B16, read-out: Inhibition; outline: as §2
B16 [31] = assay: Growth inhibitory effect when administered at dose of 2.0 mg/kg/day given in the schedule of 1,2,3,4,7 day against (B16) mouse melanoma at fourteenth day was determined; assay type: functional; outline: as §2
CCRF S-180 [32] = assay: Growth inhibitory effect when administered at dose of 2.0 mg/kg/day given in the schedule of 1,2,3,4,7 day against Sarcoma S-180 tumor transplanted in male JRC mice at fourteenth day was determined; assay type: functional, organism-based; details: Mus musculus
CCRF S-180 [33] = assay: Growth inhibitory effect when administered at dose of 5.0 mg/kg/day given in the schedule of 1,2,3,4,7 day against Sarcoma S-180 tumor transplanted in male JRC mice at fourteenth day was determined; assay type: functional, Mus musculus; outline: as §2
CCRF S-180 [34] = assay: Growth inhibitory effect administered at dose of 1.5 mg/kg/day given in the schedule of 1,2,3,4,7 day against Sarcoma S-180 tumor transplanted in male JRC mice at eleventh day was determined; assay type: functional; details: Mus musculus, in the assay text read “seventh day” for “eleventh day”; outline: as §2
CCRF S-180 [35] = assay: Growth inhibitory effect administered at dose of 1.5 mg/kg/day given in the schedule of 1,2,3,4,7 day against Sarcoma S-180 tumor transplanted in male JRC mice at fourteenth day was determined; assay type: functional; details: Mus musculus, in the assay text read “ninth day” for “fourteenth day”; outline: as §2

Compound	Activity (Mus musculus [1])	Activity (Mus musculus [2])	IC50 (HT-1080 [3])	inhibition in vivo at 5 mg/kg/day (CCRF S-180 [4])	IC50 (N2a [7])	IC50 (MG-22A [8])	Activity (Mus musculus [9])	IC50 (MG-22A [10])	Activity (Mus musculus [11])	IC50 (N2a [12])	inhibition in vivo at 5 mg/kg/day (CCRF S-180 [13])	IC50 (HT-1080 [14])	IC50 (B16 [15])	Activity (Mus musculus [16])	inhibition in vivo at 1.5 mg/kg/day (B16 [17])	inhibition in vivo at 1.5 mg/kg/day (B16 [18])	Activity (Mus musculus [19])	Activity (Mus musculus [20])	IC50 (B16 [21])	Activity (Mus musculus [23])	also measured
COc1cccc2c1C(=O)c1c(O)c3c(c(O)c1C2=O)C[C@@](O)(C(=O)CO)C[C@@H]3O[C@H]1C[C@H](NC(=O)OCC2=C(C(=O)OC(C)(C)C)N3C(=O)[C@@H](Cl)[C@@H]3S(=O)(=O)C2)[C@@H](O)[C@H](C)O1	106	85	0.02 µg/mL (≈ 0.022 µM)	72%	0.008 µg/mL (≈ 0.00882 µM)	0.03 µg/mL (≈ 0.0331 µM)	87	0.04 µg/mL (≈ 0.0441 µM)	90	0.001 µg/mL (≈ 0.0011 µM)	30%	0.08 µg/mL (≈ 0.0882 µM)	0.03 µg/mL (≈ 0.0331 µM)	225	26%	75%	92	230	0.04 µg/mL (≈ 0.0441 µM)	70	inhibition (CCRF S-180 [5]): inactive; Inhibition (B16 [6]): 86%; inhibition in vivo at 2 mg/kg/day (B16 [6]; Mus musculus, B16, read-out: Inhibition): 86%; inhibition (CCRF S-180 [22]): inactive
COc1cccc2c1C(=O)c1c(O)c3c(c(O)c1C2=O)C[C@@](O)(C(=O)CO)C[C@@H]3OC1C[C@H](NC(=O)OCC2=C(C(=O)OC(C)(C)C)N3C(=O)/C(=C/C(=O)OC(C)(C)C)[C@@H]3S(=O)(=O)C2)[C@@H](O)[C@H](C)O1 (stereo partly specified)	92	54	0.4 µg/mL (≈ 0.406 µM)	-10%	0.04 µg/mL (≈ 0.0406 µM)	0.07 µg/mL (≈ 0.0711 µM)	102	0.07 µg/mL (≈ 0.0711 µM)	75	0.04 µg/mL (≈ 0.0406 µM)	22%	0.5 µg/mL (≈ 0.508 µM)	0.09 µg/mL (≈ 0.0914 µM)	270	-49%	13%	87	360	0.5 µg/mL (≈ 0.508 µM)	90	inhibition in vivo at 5 mg/kg/day (B16 [24]): 11%; inhibition in vivo at 5 mg/kg/day (B16 [25]): 16%
COc1cccc2c1C(=O)c1c(O)c3c(c(O)c1C2=O)C[C@@](O)(C(=O)CO)C[C@@H]3O[C@H]1C[C@H](N)C(O)[C@H](C)O1 (single isomer, unassigned) [DOXORUBICIN]	90	40	0.17 µg/mL (≈ 0.313 µM)		< 0.001 µg/mL	< 0.001 µg/mL	39	0.73 µg/mL (≈ 1.34 µM)	60	0.004 µg/mL (≈ 0.00736 µM)		0.31 µg/mL (≈ 0.57 µM)	0.001 µg/mL (≈ 0.00184 µM)	114			83	130	< 0.001 µg/mL	81	inhibition in vivo at 1.5 mg/kg/day (B16 [26]): 70%; inhibition in vivo at 5 mg/kg/day (B16 [27]): 75%; inhibition in vivo at 5 mg/kg/day (B16 [28]): 65%; inhibition in vivo at 2 mg/kg/day (B16 [29]): 25%; inhibition in vivo at 1.5 mg/kg/day (B16 [30]): 60%; inhibition in vivo at 2 mg/kg/day (B16 [31]): 70%; inhibition (CCRF S-180 [32]): Not detectable; Inhibition (CCRF S-180 [33]): 37%; inhibition in vivo at 5 mg/kg/day (CCRF S-180 [33]; Mus musculus, CCRF S-180, read-out: Inhibition): 37%; inhibition in vivo at 1.5 mg/kg/day (CCRF S-180 [34]): 7%; inhibition in vivo at 1.5 mg/kg/day (CCRF S-180 [35]): 28%
CC1=C(C(=O)OC(C)(C)C)N2C(=O)[C@H](Cl)[C@H]2S(=O)(=O)C1			6 µg/mL (≈ 18.6 µM)		2 µg/mL (≈ 6.22 µM)	6 µg/mL (≈ 18.6 µM)		2 µg/mL (≈ 6.22 µM)		2 µg/mL (≈ 6.22 µM)		6 µg/mL (≈ 18.6 µM)	3 µg/mL (≈ 9.32 µM)						2 µg/mL (≈ 6.22 µM)		
